# Bioassay records deposited in PubChem by Johns Hopkins Ion Channel Center.
# Compounds with a hit are over-represented: about 3.7% of the library has one in this group of screens.
# KCNQ1 pot = potentiators or activators of KCNQ1 channel, primary screen, cell-based, thallium flux, high-throughput; 310,000 compounds, 0.35% hits; B-score at 10 µM; Potassium voltage-gated channel subfamily KQT member 1 (Homo sapiens), P51787; CHO-K1 KCNQ1, thallium flux FluxOR fluorescence; active compounds read high;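 active = fluorescence ratio B-score, a plate-corrected score, at least three library SD, with initial intensity B-score within 5 SD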
# Target sequence (P51787 whole entry, looked up): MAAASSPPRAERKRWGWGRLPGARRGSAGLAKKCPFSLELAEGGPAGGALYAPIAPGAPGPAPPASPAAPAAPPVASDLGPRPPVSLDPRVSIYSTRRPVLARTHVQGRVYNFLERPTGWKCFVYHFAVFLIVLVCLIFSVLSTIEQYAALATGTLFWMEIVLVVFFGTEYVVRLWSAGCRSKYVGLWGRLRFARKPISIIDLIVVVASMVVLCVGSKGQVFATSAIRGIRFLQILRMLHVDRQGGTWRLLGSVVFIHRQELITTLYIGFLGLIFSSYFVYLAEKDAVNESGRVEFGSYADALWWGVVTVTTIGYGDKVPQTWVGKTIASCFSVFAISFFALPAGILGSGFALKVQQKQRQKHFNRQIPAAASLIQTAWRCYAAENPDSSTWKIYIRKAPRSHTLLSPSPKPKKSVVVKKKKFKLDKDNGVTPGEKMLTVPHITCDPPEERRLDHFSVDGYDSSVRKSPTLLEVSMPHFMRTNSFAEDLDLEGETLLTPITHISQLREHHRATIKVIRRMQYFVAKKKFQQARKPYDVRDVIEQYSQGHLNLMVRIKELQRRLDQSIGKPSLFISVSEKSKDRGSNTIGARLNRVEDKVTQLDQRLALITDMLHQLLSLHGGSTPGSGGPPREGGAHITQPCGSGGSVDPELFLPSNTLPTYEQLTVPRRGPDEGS
#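 System: CHO-K1 cells stably expressing KCNQ1 / Medium: assay buffer for compound exposure, DMSO matched across wells / Reagent: thallium- and potassium-containing depolarizing buffer / Compound: one concentration, matched DMSO / Incubation: 20 min compound pretreatment at room temperature / Measured by: kinetic FluxOR fluorescence, 10 s baseline plus 110 s post-stimulus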
# KCNK9 block = KCNK9 potassium channel inhibitors, primary screen, HEK293 cells, thallium flux; Potassium channel subfamily K member 9 (Homo sapiens), Q9NPC2; FluxOR thallium flux fluorescence; active compounds read low; B-score at 10 µM; 310,000 compounds, 1.2% hits;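 active = ratio B-score over 3 SD below the library mean, with starting fluorescence within 5 SD of its mean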;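 also: negative B-score means less thallium flux so channel inhibition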
# hERG protect = hERG rescue from dofetilide block, primary screen, cell-based, CHO-hERG, FluxOR thallium flux, dofetilide IC70 | Voltage-gated inwardly rectifying potassium channel KCNH2 (Homo sapiens), Q12809 | dofetilide IC70 present | activation (rescue from dofetilide block), less the hit threshold, % at 10 µM | 310,000 compounds, 0.51% hits | AID 1511, 2009;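 active = activation above the mean of controls blocked by dofetilide plus 5 SD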;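 also: thallium influx through hERG after potassium depolarization seen as dye fluorescence rise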
# KCNK3 block = human KCNK3 channel inhibitors, primary screen, CHO cells, FluxOR thallium flux, B-score. FluxOR fluorescence; active compounds read low. B-score at 10 µM. 340,000 compounds, 0.84% hits;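 active = B-score under library mean minus 4 SD, starting fluorescence ratio at most library mean plus 5 SD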;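 also: more negative B-score means stronger inhibition of thallium flux through KCNK3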
# Kir21 block = inhibitors of mouse Kir2.1 inward-rectifier potassium channel; HEK293-Kir2.1, FluxOR thallium flux fluorescence; active compounds read low; Inward rectifier potassium channel 2 (Mus musculus), P35561; AID 1672, 2009; B-score at 10 µM; 310,000 compounds, 0.85% hits;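 active = fluorescence ratio B-score at or below minus 3 SD of library scores, with starting-brightness B-score within 2 SD, cut at about -4.2 in these data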;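 also: channel flux triggered by added potassium and thallium sulfate stimulus; B-score of peak minus minimum fluorescence over baseline after thallium stimulus; more negative B-score means stronger Kir2.1 block with less thallium influx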
# KCNQ1 block = inhibitors of human KCNQ1 channel, primary screen, cell-based, thallium flux, high-throughput | Potassium voltage-gated channel subfamily KQT member 1 (Homo sapiens), P51787 | CHO-K1 KCNQ1, FluxOR thallium flux fluorescence; active compounds read high | B-score at 10 µM | 310,000 compounds, 1.3% hits;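 active = compounds whose thallium flux B-score, printed positive for inhibition, exceeds three library SD while starting fluorescence stays within three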;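 also: channel opened by potassium depolarization with thallium stimulus after 20 min compound exposure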
# Starred values were filed as active, the others as inactive; i = inactive; nt = not tested or not shown.
SMILES,KCNQ1 pot,KCNK9 block,hERG protect,KCNK3 block,Kir21 block,KCNQ1 block
Cc1csc(NC(=O)c2ccc(OCC3CCCO3)cc2)n1 (stereo not given),i,i,-12.8,i,0.97,i
Cc1ccc(-n2c(C)cc(C3N=C(N)Nc4nc5ccccc5n43)c2C)c(C)c1 (stereo not given),i,-7.53*,-3.1,i,0.08,i
COC(=O)c1cccnc1NC(=S)NC1CCCCC1,18*,i,-0.2,i,1.16,i
CCC(C)Sc1ccc(-c2nc3ccccn3c2NCc2ccccc2)cc1OC (stereo not given),nt,nt,nt,i,nt,nt
CCN(CC)CCCNc1ccc(-c2nnc(-c3ccc(OCC(C)C)cc3)o2)cn1,i,i,-25.2,i,-6.55*,9*
CCC(C(=O)c1ccc(O)cc1)c1ccccc1 (stereo not given),i,i,-5.3,i,-5.04*,i
O=C1CCCN1C(=O)CSc1ncnc2sccc12,nt,nt,nt,i,nt,nt
Nc1nc(N)c(N=Nc2ccc(C(=O)O)cc2)c(N)n1,11*,i,-6.5,i,0.05,i
O=C(NCCc1ccc(F)cc1)Nc1ccc([N+](=O)[O-])cc1,i,i,-16.4,i,1.58,i
COc1ccc(CN2CCN(C(=O)C3CCC(CNS(=O)(=O)c4ccccc4)CC3)CC2)c(OC)c1OC (stereo not given),i,i,-10.6,i,-0.58,i
CC(C(=O)N1CCOCC1)n1cc([N+](=O)[O-])cn1 (stereo not given),i,i,-15.1,i,-0.33,i
CCOc1ccc(C(O)(c2ccccc2OC)C(CN2CCCC2)c2ccccc2)cc1 (stereo not given),i,i,-12.1,i,-1.63,11*
COc1cc(NC(=O)CSc2ncnc3sc4c(c23)CCC(C)C4)c(C(=O)O)cc1OC (stereo not given),39*,i,50.7*,i,-0.06,i
CCOc1ccc2[nH]c(=O)c(CN(Cc3nnnn3Cc3ccco3)C3CCCCC3)cc2c1,i,i,-14.3,-9.95*,-0.63,i
O=C(N/N=C/c1sc(N2CCOCC2)nc1-c1ccccc1)c1ccc(O)cc1,i,i,-12.2,i,0.27,7*
CN(Cc1cnccn1)Cc1nc(Cc2ccccc2F)no1,i,i,27.9*,i,-3.15,i
COc1ccc(OC)c(CN2CCN(C(=O)c3ccc(C)c(S(=O)(=O)Nc4ccccc4OC)c3)CC2)c1,nt,nt,nt,i,nt,nt
CCCCCCn1c(=O)[nH]c2c(c1=O)CCC2,i,i,-9.2,i,0.46,i
Cc1ccc(C(C)C)c(OCCN(C)C)c1,i,i,6.6*,i,-0.23,i
Cc1ccc(O)c(NC(=S)NC(=O)Cc2ccc(Cl)cc2)c1,50*,i,-6.7,i,1.06,i
CN(C)CCN(Cc1ccccc1)S(=O)(=O)c1ccc2c(c1)n(C)c(=O)c(=O)n2C,i,-7.01*,-4.2,i,-2.63,i
CCOc1cc(CNCc2cccs2)cc(Br)c1OCC,i,i,-9.5,i,-5.59*,i
CC12CCC(C(NC(=S)NN)C1=O)C2(C)C (stereo not given),nt,nt,nt,i,nt,nt
Cc1ccc2oc(=O)c3cc(C(=O)N4CCN(C(=O)c5ccco5)CC4)sc3c2c1,i,i,-9.6,nt,0.02,i
COc1ccc(Cn2c(C(C)C)nc3sc4ccccc4c(=O)c3c2=O)cc1,i,i,-5.7,i,0.43,i
COc1ccc(OCC(=O)Nc2ccc3c(c2)nc(CCN2CCN(C)CC2)n3C)cc1,i,i,-6.8,i,0.76,i
COc1ccc(/C=N/NC(=O)C(O)(c2ccccc2)c2ccccc2)cc1OC,i,i,-6.3,i,1.28,i
N#C/C(=C\c1cccnc1)C(=O)Nc1cccc2ccccc12,i,i,-4.9,i,-4.52*,i
